B1: NELF-E aptamer (parent)
chain: CCCAACGACUGCCGAGCGAGAUUACGCUUGAGCGCCCCACUGAGGAUGCCCACGGGCGAUUGGGGCACGG

The variants in the data set derive from B1. The data set can be described thus: HiTS-RAP. Conditions: with NELF-E (Drosophila). The procedure, abridged:
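Kd came from weighted Hill fits to the first binding curve, with intensities normalised to sequencing intensity and averaged per sequence, keeping only fits whose variance was below 1,000,000. That curve was imaged on an Illumina GAIIx flowcell, where sequenced aptamer DNA templates with a T7 promoter and ter site had been transcribed in situ by T7 RNA polymerase and halted by GST-Tus (30 minutes, 37°C). Before each image, clusters equilibrated for 30 minutes at room temperature with NELF-E-mOrange at 0.064 to 1000 nM in HEPES binding buffer.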
As a reminder, the Kd is a measure of binding affinity in units of concentration. Take CCCAACGACUGCCGAGUGAGAGUACGCUUGAGCGCCCCACUGAGGAUGCCCACGGGCGAUUGGGGCACGG [C17U U22G]: the Kd came out at 4.67 nM. For the variant CCCAACGACUGCCGAGUGAGAUUGCGCUUGAGCGCCCCACUGAGGAUGCCCACGGGCGAUUGGGGCACGG [C17U A24G], the equilibrium dissociation constant (Kd) worked out at 5.54 nM. With CCCAACGACUGCCGAGCGGGAUUACGCUUGAGCGCCCCACUGAGGAUGCCCACGGGCGAUUGGGUCACGG [A19G G65U] the figure was 7.38 nM; with CCCAACGACUGCCGAGCGGGAUUACGCUUGAGCGCCCCACUGAGGAUGCCCACGGGCGAUUGGGACACGG [A19G G65A], 6.12 nM; with CCCAACGACUGCCGAGCAAGAUUACGCUGGAGCGCCCCACUGAGGAUGCCCACGGGCGAUUGGGGCACGG [G18A U29G], 5.68 nM. Regarding CCCAACGACUGCCGAGCAAGAUUGCGCUUGAGCGCCCCACUGAGGAUGCCCACGGGCGAUUGGGGCACGG [G18A A24G], the dissociation constant Kd is 5.85 nM. With CCCAACGACUGCCGAGGGAGAUUACGCUUGAGCGCCCCACGGAGGAUGCCCACGGGCGAUUGGGGCACGG [C17G U41G] the figure was 4.85 nM; with CCCAACGACUGCCGAGCAAGAUGACGCUUGAGCGCCCCACUGAGGAUGCCCACGGGCGAUUGGGGCACGG [G18A U23G], 4.95 nM; with CCCAACGACUGCCGAGCGGGAUUACGCUUGAGCGCCCCACUGAGGAUGCCCACGGGCGAUUGGGGUACGG [A19G C66U], 5.18 nM.

For CCCAACGACUGCCGAGCGGGAUUACGCUUGAGCGCCCCACUGAGGAUGCCCAUGGGCGAUUGGGGCACGG [A19G C53U], the Kd was 4.21 nM.

With CCCAACGACUGCCGAGCGGGAUUAUGCUUGAGCGCCCCACUGAGGAUGCCCACGGGCGAUUGGGGCACGG [A19G C25U], the Kd was 6.25 nM. Then CCCAACGACUGCCGAGCGGGAUUAGGCUUGAGCGCCCCACUGAGGAUGCCCACGGGCGAUUGGGGCACGG [A19G C25G], with 5.29 nM; and CCCAACGACUGCCGAGCGGGAUUACGCUUAAGCGCCCCACUGAGGAUGCCCACGGGCGAUUGGGGCACGG [A19G G30A], with 4.57 nM.

In the case of CCCAACGACUGCCGAGCGGGAUUACGCUUGAGCGCCCCACUGAGGGUGCCCACGGGCGAUUGGGGCACGG [A19G A46G], the Kd stood at 20.6 nM. CCCAACGACUGCCGAGUGAGAUUACGCUUGAGCACCCCACUGAGGAUGCCCACGGGCGAUUGGGGCACGG [C17U G34A]: the Kd came to 5.49 nM. Then CCCAACGACUGCCGAGUGAGAUUACGCUUGAGCGCCCCACGGAGGAUGCCCACGGGCGAUUGGGGCACGG [C17U U41G], with 5.63 nM; and CCCAACGACUGCCGAGCGGGGUUACGCUUGAGCGCCCCACUGAGGAUGCCCACGGGCGAUUGGGGCACGG [A19G A21G], with 6.58 nM; and CCCAACGACUGCCGAGCGCGAUUACGCUUGAGCGCCCCACUGAGGAUGCCCACGGGCGAUUGGGGCACGG [A19C], with 4.44 nM. With CCCAACGACUGCCGAGCGGGAUUACGCUUGAGCGCCCCACUGAGGAUGCCCACGGGCGAUUGGGGCACGG [A19G] the figure was 5.18 nM; with CCCAACGACUGCCGAGUGAGAUUACGCUUGAGCGCCCCACUGAGGAUGCCCACGGGCGAUUGGGGCACGG [C17U], 4.56 nM; with CCCAACGACUGCCGAGUGGGAUUACGCUUGAGCGCCCCACUGAGGAUGCCCACGGGCGAUUGGGGCACGG [C17U A19G], 7.29 nM.

Consider CCCAACGACUGCCGAGCGGGAUUACGCUUGAGCGCCCCACUGAGGAUGCCCACGGGUGAUUGGGGCACGG [A19G C57U], for which the Kd turned out to be 4.99 nM.

CCCAACGACUGCCGAGCGGUAUUACGCUUGAGCGCCCCACUGAGGAUGCCCACGGGCGAUUGGGGCACGG [A19G G20U]: the Kd is 6.34 nM. With CCCAACGACUGCCGAGCGGAAUUACGCUUGAGCGCCCCACUGAGGAUGCCCACGGGCGAUUGGGGCACGG [A19G G20A] the figure was 6.4 nM; with CCCAACGACUGCCGAGCGGGAUUACGCUUGAGCGCCCCACUGAGGAUGCCCACGGGCGAUUGAGGCACGG [A19G G63A], 19.1 nM; with CCCAACGACUGCCGAGCGGGAUUACGCUUGAGCGCCCCACUGAGGAUGCCCACGGGCGAUUGUGGCACGG [A19G G63U], 14.8 nM.

Consider CCCAACGACUGCCGAGCGGGAUUACGCUUGAGCGCCCCACUGAGGAUGCCCACGGGCGAUUGGGGCGCGG [A19G A67G], for which the Kd stood at 5.94 nM.

With CCCAACGACUGCCGAGCGGGAUUACGCUUGAGCGCCCCACUGAGGAUGCCCACGGGCGAUUGGGGCUCGG [A19G A67U], the Kd worked out at 5.89 nM. Then CCCAACGACUGCCGAGUGAGAUUACGCUUGAGCGCCCCACUGAGGAUGCCCACGGGCGAUUGGAGCACGG [C17U G64A], with 11.1 nM; and CCCAACGACUGCCGAGCUAGAUUACGCUGGAGCGCCCCACUGAGGAUGCCCACGGGCGAUUGGGGCACGG [G18U U29G], with 7.47 nM; and CCCAACGACUGCCGAGCGGGAUUACGCUUGAGCGCCCCACUGAGGAUGCCCACGGGCGAUUGGAGCACGG [A19G G64A], with 6.54 nM. With CCCAACGACUGCCGAGCGGGAUUACGCUUGAGCGCCCCACUGAGGAUGCCCACGUGCGAUUGGGGCACGG [A19G G55U] the figure was 10.6 nM; with CCCAACGACUGCCGAGCGGGAUUACGCUUGAGCGCCCCACUGAGGAUGCCCACGAGCGAUUGGGGCACGG [A19G G55A], 7.92 nM; with CCCAACGACUGCCGAGCGGGAUGACGCUUGAGCGCCCCACUGAGGAUGCCCACGGGCGAUUGGGGCACGG [A19G U23G], 6.11 nM. Then CCCAACGACUGCCGAGCGGGAUUACGCUUGAGCGCCCCACGGAGGAUGCCCACGGGCGAUUGGGGCACGG [A19G U41G], with 6.27 nM. Regarding CCCAACGACUGCCGAGCGGGAUUACGCUUGAGCGCCCCACCGAGGAUGCCCACGGGCGAUUGGGGCACGG [A19G U41C], the Kd was determined as 92.4 nM. With CCCAACGACUGCCGAGUGAGAUUACGCUUGGGCGCCCCACUGAGGAUGCCCACGGGCGAUUGGGGCACGG [C17U A31G] the figure was 5.15 nM; with CCCAACGACUGCCGAGCGGGAUUUCGCUUGAGCGCCCCACUGAGGAUGCCCACGGGCGAUUGGGGCACGG [A19G A24U], 7.26 nM.

Source of the values: the RNAGym collection of RNA variant scans (doi:10.1038/nmeth.2970).
